A word on the inhibition: it is the relative decrease from the control value, in per cent.

The structures appear in SMILES notation.

A short description of series [1]: Cytotoxicity against YFV infected BHK21 cells at 15 uM. The class given is cell-based, Mesocricetus auratus. The note with it: hamster, bhk-21, 15 µM.
For the next series, the system named is Yellow fever virus. In words: Antiviral activity against YFV infected in BHK21 cells assessed as inhibition of virus-induced cytopathic effect at 15 uM. Conditions: BHK-21. The class given is functional. (Protection from cytopathic effect is a common read-out in antiviral testing.)
In a further series the test system is dengue virus type 2. Put plainly: Antiviral activity against DENV infected in BHK21 cells assessed as inhibition of virus-induced cytopathic effect at 15 uM. The class given is functional. Conditions: BHK-21. The gist of the method:
(§1)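 Single test concentration 15 µM of drug in acutely infected BHK cells; inhibition of virus-induced cytopathogenicity read by CPE assay, reported as % inhibition.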

In another series the test system is West Nile virus. In words: Antiviral activity against WNV infected in BHK21 cells assessed as inhibition of virus-induced cytopathic effect at 15 uM. The class given is functional. Conditions: BHK-21. An outline of the steps: as §1
Series [2] can be described thus: Cytotoxicity against human GS4.1 cells at 15 uM. The class given is cell-based. The gist of the method: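 Cellular toxicity of drug at a single test concentration of 15 µM in GS4.1 (HCV replicon) cells; reported as % toxicity.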
The test system of the next series is Hepatitis C virus. In words: Antiviral activity against HCV assessed at 15 uM by ELISA. The class given is functional, Hepacivirus hominis. The gist of the method: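 HCV replicon replication in GS4.1 cells, read by ELISA-based replicon assay at a single test concentration of 15 µM of drug; reported as % inhibition.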
The nature of series [3]: Cytotoxicity against DENV infected BHK21 cells at 15 uM. The class given is cell-based, Mesocricetus auratus. The note with it: hamster, bhk-21, 15 µM. The gist of the method:
(§2)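 Cellular toxicity measured at a single test concentration of 15 µM of drug in BHK cells run alongside the flavivirus CPE assays; reported as % toxicity.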

A short description of series [4]: Cytotoxicity against WNV infected BHK21 cells at 15 uM. Conditions: hamster, bhk-21, 15 µM. The class given is cell-based, Mesocricetus auratus. An outline of the steps: as §2

For `C#CCn1ccc(=O)[nH]c1=O`, the Activity is given as 0.08% in series [1], -8.85% in series [2], 2.76% in series [3] and 2.76% in series [4]. For the same compound, the inhibition at 15 µM in the series on Yellow fever virus is -11.3%; with dengue virus type 2, -4.6%; in the series on West Nile virus, -4.57%; with Hepatitis C virus, 12.1%.

On to `C#CCn1ccc2c(Cl)ncnc21`, for which the Activity in series [1] was -19.45%; in series [2], 1.84%; in series [3], -9.83%; in series [4], -9.83%. The inhibition at 15 µM with Yellow fever virus was -0.25%; in the series on dengue virus type 2, -0.85%; in the series on West Nile virus, 3.81%; in the series with Hepatitis C virus it was 69.2%.

As for `Cc1ccc(C(=O)OC[C@H]2O[C@@H](n3cc(Cn4ccc5c(Cl)nc(N)nc54)nn3)C[C@@H]2OC(=O)c2ccc(C)cc2)cc1`, the inhibition at 15 µM in the series on dengue virus type 2 is -2.39%; in the series on West Nile virus it was -1.44%; in the series on Hepatitis C virus, 32.1%. Moreover, the figures for the Activity in series [2], in series [3] and in series [4] were 6.49%, 0.17% and 0.17%, respectively.

For the compound `Nc1ncnc2c1ccn2Cc1cn([C@H]2C[C@H](O)[C@@H](CO)O2)nn1`, the Activity in series [1] was 4.48%; in series [2], -3.79%; in series [3], 3.14%; in series [4], 3.14%. The inhibition at 15 µM in the series with Yellow fever virus was 11%; in the series on dengue virus type 2 it was 3.43%; with West Nile virus, 2.42%; with Hepatitis C virus, -3.8%.

Turning to `C#CCn1cnc2c(N)ncnc21`, the Activity in series [1] is given as -7.46%; in series [2] it was -10.4%; in series [3] it was 3.8%; in series [4], 3.8%. The inhibition at 15 µM in the series with Yellow fever virus is -2.81%; with dengue virus type 2, -3.4%; in the series on West Nile virus, -1.77%; in the series on Hepatitis C virus, 2.99%.

Regarding `Nc1ccn(Cc2cn([C@H]3C[C@H](O)[C@@H](CO)O3)nn2)c(=O)n1`, the Activity in series [1] was -4.62%; in series [2], -5.59%; in series [3], 9.41%; in series [4] it was 9.41%. For the same compound, the inhibition at 15 µM worked out at 7.89% with Yellow fever virus, 0.95% in the series with dengue virus type 2, 0.24% in the series on West Nile virus and 10.1% in the series on Hepatitis C virus.

With `O=c1ccn(Cc2cn([C@H]3C[C@H](O)[C@@H](CO)O3)nn2)c(=O)[nH]1`, the Activity was -4.57% in series [1], -5.59% in series [2], 9.5% in series [3] and 9.5% in series [4]. Further, the inhibition at 15 µM was 4.59% in the series on Yellow fever virus, 0.75% with dengue virus type 2, -2.67% in the series on West Nile virus and 0.04% with Hepatitis C virus.

As to `Cc1ccc(C(=O)OC[C@H]2O[C@@H](n3cc(Cn4ccc(N)nc4=O)nn3)C[C@@H]2OC(=O)c2ccc(C)cc2)cc1`, the inhibition at 15 µM is -2.26% in the series on dengue virus type 2, -3.67% in the series on West Nile virus and 15.6% with Hepatitis C virus. Further, the figures for the Activity in series [2], in series [3] and in series [4] were -8.12%, 4.08% and 4.08%, respectively.

Consider `Nc1nc(Cl)c2ccn(Cc3cn([C@H]4C[C@H](O)[C@@H](CO)O4)nn3)c2n1`, for which the Activity is 8.55% in series [1], -3.3% in series [2], 1.3% in series [3] and 1.3% in series [4]. For the same compound, the inhibition at 15 µM with Yellow fever virus was 13.3%; in the series on dengue virus type 2, 2.49%; with West Nile virus, 5.71%; with Hepatitis C virus it was 2.93%.

As to `O=C(Nc1ncnc2c1ncn2Cc1cn([C@H]2C[C@H](O)[C@@H](CO)O2)nn1)c1ccccc1`, the Activity is recorded as -2.91% in series [1], -3.55% in series [2], 5.54% in series [3] and 5.54% in series [4]. The inhibition at 15 µM was 8.76% in the series with Yellow fever virus, 1.02% with dengue virus type 2, -1.16% in the series with West Nile virus and 9.02% in the series on Hepatitis C virus.

Regarding `Cc1ccc(C(=O)OC[C@H]2O[C@@H](n3cc(Cn4ccc5c(Cl)ncnc54)nn3)C[C@@H]2OC(=O)c2ccc(C)cc2)cc1`, the values for the inhibition at 15 µM in the series with dengue virus type 2, in the series with West Nile virus and in the series on Hepatitis C virus were -1.05%, -2.95% and 49.2%, respectively. Further, the Activity in series [2] worked out at 20.77%; in series [3], 0.31%; in series [4], 0.31%.

Turning to `Nc1ncnc2c1ncn2Cc1cn([C@H]2C[C@H](O)[C@@H](CO)O2)nn1`, the Activity is -2.12% in series [1], -0.61% in series [2], 7.85% in series [3] and 7.85% in series [4]. Besides, the inhibition at 15 µM with Yellow fever virus was 8.36%; in the series on dengue virus type 2, 1.02%; in the series on West Nile virus it was -0.43%; in the series on Hepatitis C virus, 7.54%.

As to `Cc1ccc(C(=O)OC[C@H]2O[C@@H](n3cc(Cn4ccc(=O)[nH]c4=O)nn3)C[C@@H]2OC(=O)c2ccc(C)cc2)cc1`, the results for the inhibition at 15 µM in the series with dengue virus type 2, with West Nile virus and in the series with Hepatitis C virus were 0.82%, -2.84% and 11.3%, respectively. The Activity was -4.12% in series [2], 3.37% in series [3] and 3.37% in series [4].

For the compound `OC[C@H]1O[C@@H](n2cc(Cn3cnc4c3ncn3ccnc43)nn2)C[C@@H]1O`, the Activity was -11.67% in series [1], -2.24% in series [2], -2.95% in series [3] and -2.95% in series [4]. Moreover, the inhibition at 15 µM was 4.39% with Yellow fever virus, 2.23% in the series on dengue virus type 2, -2.44% with West Nile virus and 6.07% with Hepatitis C virus.
